This is a sample that favours compounds with a hit; in the whole collection about 3.4% have one here.
p97 ATPase inh: inhibitors of human p97 ATPase, primary screen, biochemical | Transitional endoplasmic reticulum ATPase (Homo sapiens), P55072 | recombinant p97 ATPase, Kinase-Glo ATP luminescence, 3 h | inhibition, % at 8 µM | 0.42% of 220,000 active | AID 1481, 2009; in the data active means inhibition above about 15%
ROMK mod: ROMK potassium channel modulators, primary screen, cell-based, thallium flux, MLSMR library | ATP-sensitive inward rectifier potassium channel 1 (Homo sapiens), P48048 | Tet-inducible ROMK, thallium flux fluorescence; actives lie on both sides | B-score at 10 µM | 2% of 130,000 active | AID 1918, 2009;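 active means signal ratio slope over the read window, or its plate-corrected B-score, at least 3 SD from the plate mean, either direction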;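 further: B-score of the F/F0 ratio slope over 7 to 12 s after thallium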
DTT redox prof: compounds producing H2O2 with reducing agent – biochemical, NIH compound library profiling, artefact control for MLSCN library redox annotation, primary screen; DTT-dependent redox cycling H2O2, phenol red/HRP absorbance; 100% = 100 µM peroxide control, 0% = buffer; activation, % at 10 µM; 0.03% of 200,000 active; AID 878, 2007;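 active means activation of at least 50% relative to the plate's high and low controls in the primary single-dose screen; inactive means activation below 50%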;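 further: compound incubated with DTT at 0.8 mM final as the reducing agent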
MDM2 E3 inh: MDM2-luciferase reporter signal enhancers, primary screen, MDM2 E3 ligase inhibitor project, cell-based, luminescence, 1536-well; cell-based MDM2 ubiquitination luciferase reporter, 2 h; 0 = plate control, 100 = twice control, blank-subtracted; signal enhancement, % at 5 µM; 0.11% of 210,000 active;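 active means signal enhancement of 30% or more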;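 further: luminescence tracks abundance of the self-degrading MDM2-luciferase fusion protein; higher signal means inhibition of MDM2 E3 ligase activity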
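Assay system: stable mammalian line carrying autodegrading MDM2–luciferase fusion reporter; Input: 2000 cells in each well; Compound dosing: single-point 5 µM; Schedule: 2 h compound exposure at 37 °C; Signal: SteadyLite luciferase luminescence after 15 min room-temperature reagent incubation; Evaluation: % luminescence enhancement versus blank-corrected plate control mean; Benchmarks: plate controls and plate blanks.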
KCC2 mod: KCC2 cotransporter modulators, thallium flux, primary screen, cell-based, HEK293 KCC2, FluoZin-2 fluorescence, MLSMR | B-score of Tl+ flux slope (higher = more flux/activation; lower = inhibition) at 10 µM | AID 1456, 2008 | KCC2 cells, thallium flux FluoZin-2 fluorescence | Solute carrier family 12 member 5 (Homo sapiens), Q9H2X9 | 2.2% of 190,000 active;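 active means thallium flux slope and its plate-corrected score both differing from the plate sample mean at a set confidence after two filtering rounds, in either direction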;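 further: slope of fluorescence scaled to starting intensity during 10 to 20 s after thallium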
Target sequence (Q9H2X9 whole entry, looked up): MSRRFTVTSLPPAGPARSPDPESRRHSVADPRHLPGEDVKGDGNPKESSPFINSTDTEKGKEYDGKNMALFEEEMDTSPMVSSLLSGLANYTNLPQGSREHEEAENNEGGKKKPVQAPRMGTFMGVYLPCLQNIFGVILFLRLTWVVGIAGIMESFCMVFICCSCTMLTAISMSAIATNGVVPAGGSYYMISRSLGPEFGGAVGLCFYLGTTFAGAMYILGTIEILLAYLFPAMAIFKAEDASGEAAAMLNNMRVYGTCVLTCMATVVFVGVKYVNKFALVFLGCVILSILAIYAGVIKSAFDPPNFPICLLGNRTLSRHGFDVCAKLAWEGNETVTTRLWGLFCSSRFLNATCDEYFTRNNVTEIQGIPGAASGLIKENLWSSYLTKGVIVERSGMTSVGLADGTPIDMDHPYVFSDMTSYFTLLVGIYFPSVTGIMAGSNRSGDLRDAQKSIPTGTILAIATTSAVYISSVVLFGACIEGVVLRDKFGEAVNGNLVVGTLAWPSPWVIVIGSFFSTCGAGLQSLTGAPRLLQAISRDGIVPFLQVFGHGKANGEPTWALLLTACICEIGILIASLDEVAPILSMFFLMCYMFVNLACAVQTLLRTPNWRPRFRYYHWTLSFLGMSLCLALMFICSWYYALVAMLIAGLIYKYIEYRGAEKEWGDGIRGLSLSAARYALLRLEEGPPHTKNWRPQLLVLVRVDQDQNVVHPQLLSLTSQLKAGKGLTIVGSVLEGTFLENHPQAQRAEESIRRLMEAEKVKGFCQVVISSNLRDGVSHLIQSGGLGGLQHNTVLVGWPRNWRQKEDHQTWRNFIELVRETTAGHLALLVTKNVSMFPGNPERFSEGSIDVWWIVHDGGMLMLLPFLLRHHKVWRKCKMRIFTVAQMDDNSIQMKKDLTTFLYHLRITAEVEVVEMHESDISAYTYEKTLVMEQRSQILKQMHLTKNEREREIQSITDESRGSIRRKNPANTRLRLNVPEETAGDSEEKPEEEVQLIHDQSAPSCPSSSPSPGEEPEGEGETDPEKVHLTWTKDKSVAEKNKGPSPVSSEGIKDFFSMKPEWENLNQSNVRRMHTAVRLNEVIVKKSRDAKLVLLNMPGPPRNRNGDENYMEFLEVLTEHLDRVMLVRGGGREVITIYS
PKD1 kinase inh: inhibitors of human PKD1 kinase, biochemical, fluorescence polarization. Serine/threonine-protein kinase D1 (Homo sapiens), Q15139. PKD1 kinase fluorescence polarization assay. inhibition, % (concentration not given with the values). 0.056% of 200,000 active. AID 797, 2007; in the data active means inhibition above about 50%
KCC2 secondary: KCC2 modulators in sodium-free buffer, confirmation, cell-based, HEK293 KCC2, thallium flux, secondary assay; AID 1713, 2009; normalised thallium flux (F/F0 slope) at 10 µM; FluoZin2 fluorescence; hits give high values; shares compounds with KCC2 mod; 15% of 3,700 active;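 active means thallium flux slope above the same plate's solvent-only control mean plus 3 SD; inconclusive means the two replicate wells disagree; inactive means no significant difference from solvent-only control wells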
KCC2 bumet counter: thallium flux persisting under bumetanide in KCC2 cells, confirmation, counter-screen for KCC2 modulator project, cell-based, HEK293 KCC2, FluoZin2, secondary assay 3 | shares compounds with KCC2 mod | AID 1714, 2009 | 49% of 3,700 active | normalized thallium flux at 10 µM | HEK293-KCC2 + bumetanide/ouabain; hits give high values;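 active means thallium entry rate above the same plate's blocked-transporter control wells by more than 3 SD; inconclusive means the two repeat wells disagree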;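 further: raw slope of fluorescence over initial fluorescence between 10 and 20 s after thallium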
KCC2 sec2: KCC2 modulators without ouabain present, confirmation, cell-based, HEK293 KCC2, thallium flux, FluoZin2, secondary assay 2; shares compounds with KCC2 mod; thallium flux FluoZin2 fluorescence; actives lie on both sides; F/F0 rise rate, 10–20 s post-thallium; normalized thallium flux at 10 µM; 23% of 3,700 active;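 active means thallium flux slope more than 3 SD above or below the plate's solvent-only control mean, mostly below; inconclusive means the two repeat wells disagreed; inactive means no significant shift from solvent-only controls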
HEK293 Tl flux: thallium flux modulation in parental HEK cells, confirmation, counter-screen for KCC2 modulator project, cell-based, counterscreen 1; shares compounds with KCC2 mod; HEK293 parental cells, thallium flux FluoZin2, ouabain; baseline-ratio fluorescence slope, 10–20 s after thallium; thallium flux rate (normalised fluorescence) at 10 µM; AID 1716, 2009; 46% of 3,700 active;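 active means thallium flux rate significantly above the same plate's solvent-only control wells, beyond their mean plus 3 SD; inconclusive means the two replicate wells gave conflicting results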
KCC2 ouabain: KCC2 inhibitors and activators, ouabain retest, confirmation, HEK-KCC2 cells; shares compounds with KCC2 mod; HEK293-KCC2, thallium flux FluoZin2 fluorescence; bidirectional: low = inhibitor, high = activator; raw Tl+ flux slope (below DMSO = inhibition, above = activation) at 10 µM; 48% of 3,700 active; AID 1717, 2009;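 active means thallium flux slope beyond 3 SD from same-plate DMSO control mean in most replicates, usually higher, sometimes lower; inconclusive means repeat tests gave conflicting results; inactive means no significant difference from controls in most replicates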;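 further: slope of initial-normalized fluorescence between seconds 10 and 20 after thallium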
HEK counter2: native HEK Tl+ uptake effects, second counter-screen – HEK cells, counterscreen 2, counter-screen for KCC2 modulator project, confirmation; 33% of 3,700 active; thallium flux slope at 10 µM; HEK293 parental, thallium flux FluoZin-2 fluorescence slope; AID 1718, 2009; shares compounds with KCC2 mod;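 active means thallium flux slope above the same plate's solvent-control mean plus 3 SD in both duplicate wells; inconclusive means duplicate wells that disagreed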;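 further: run without ouabain in cells lacking the KCC2 cotransporter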
Numbers stand for hits.

How did CC(=O)NC(Cc1ccccc1)c1ccc2c(c1)OCCCO2 (centres undefined) do in these assays?
p97 ATPase inh: inactive; ROMK mod: inactive; DTT redox prof: inactive; MDM2 E3 inh: inactive; KCC2 mod: inactive; PKD1 kinase inh: inactive

How did COc1ccc(Oc2c(Cl)cnn(-c3ccc(F)cc3)c2=O)cc1 do in these assays?
p97 ATPase inh: inactive; DTT redox prof: inactive; MDM2 E3 inh: inactive; KCC2 mod: -3.1; PKD1 kinase inh: inactive; KCC2 secondary: inactive; KCC2 bumet counter: inconclusive; KCC2 sec2: inactive; HEK293 Tl flux: inactive; KCC2 ouabain: 0.017; HEK counter2: inactive

How did COc1ccccc1-c1cc(C(F)(F)F)nc(N2CCCC2)n1 do in these assays?
p97 ATPase inh: inactive; ROMK mod: inactive; DTT redox prof: inactive; MDM2 E3 inh: inactive; PKD1 kinase inh: inactive

How did CSc1ccccc1NC(=S)N/N=C/c1cccn1Cc1ccc(F)cc1 do in these assays?
p97 ATPase inh: inactive; ROMK mod: inactive; DTT redox prof: inactive; MDM2 E3 inh: inactive; KCC2 mod: 4.14; PKD1 kinase inh: inactive; KCC2 secondary: inactive; KCC2 bumet counter: 0.0106; KCC2 sec2: inactive; HEK293 Tl flux: 0.0106; KCC2 ouabain: inactive; HEK counter2: 0.0135

Results for C/C(=N\Nc1nc(-c2ccccn2)nc2ccccc12)c1ccc(F)cc1 ?
p97 ATPase inh: inactive; KCC2 mod: inactive

Results for O=C(NCc1ccccc1)C(=O)Nc1nc(-c2ccccc2)cs1 ?
p97 ATPase inh: inactive; MDM2 E3 inh: inactive; KCC2 mod: 27; KCC2 secondary: 0.021; KCC2 bumet counter: 0.037; KCC2 sec2: inactive; HEK293 Tl flux: 0.053; KCC2 ouabain: 0.039; HEK counter2: 0.016

How did CCOC(=O)c1sc2nc(C)[nH]c(=S)c2c1C do in these assays?
p97 ATPase inh: inactive; DTT redox prof: inactive; MDM2 E3 inh: inactive; KCC2 mod: 200; PKD1 kinase inh: inactive; KCC2 secondary: 0.054; KCC2 bumet counter: 0.15; KCC2 sec2: 0.052; HEK293 Tl flux: 0.11; KCC2 ouabain: 0.12; HEK counter2: 0.05

What do the screens show for `O=C(O)c1ccccc1Nc1ccc([N+](=O)[O-])cc1C(=O)O`?
p97 ATPase inh: inactive; ROMK mod: inactive; MDM2 E3 inh: inactive; KCC2 mod: inactive

Results for CNS(=O)(=O)c1cccc(C(=O)OCC(=O)C23CC4CC(CC(C4)C2)C3)c1 ?
p97 ATPase inh: inactive; ROMK mod: inactive; DTT redox prof: inactive; MDM2 E3 inh: inactive; PKD1 kinase inh: inactive

What do the screens show for `O=C1Nc2ccccc2S/C1=C\C(=O)N1CCCC1`?
p97 ATPase inh: inactive; DTT redox prof: inactive; MDM2 E3 inh: inactive; KCC2 mod: inactive; PKD1 kinase inh: inactive

Results for Cn1c(-c2sc3cc(C(F)(F)F)cnc3c2-c2cccs2)n[nH]c1=S ?
p97 ATPase inh: inactive; ROMK mod: inactive; DTT redox prof: inactive; MDM2 E3 inh: inactive; KCC2 mod: 10; PKD1 kinase inh: inactive; KCC2 secondary: inactive; KCC2 bumet counter: 0.015; KCC2 sec2: inactive; HEK293 Tl flux: 0.0099; KCC2 ouabain: inconclusive; HEK counter2: inactive

Results for COc1ccc(N2CCN(C(=O)CSc3nc4[nH]ncc4c(=O)n3-c3cccc4ccccc34)CC2)cc1 ?
p97 ATPase inh: inactive; ROMK mod: inactive; DTT redox prof: inactive; MDM2 E3 inh: inactive; KCC2 mod: -4.4; PKD1 kinase inh: inactive; KCC2 secondary: inactive; KCC2 bumet counter: 0.0064; KCC2 sec2: 0.026; HEK293 Tl flux: inactive; KCC2 ouabain: 0.015; HEK counter2: inactive

Results for O=C(CSc1ccccc1)Nc1ccc(S(=O)(=O)Nc2ncccn2)cc1 ?
p97 ATPase inh: inactive; ROMK mod: inactive; DTT redox prof: inactive; MDM2 E3 inh: inactive; KCC2 mod: inactive; PKD1 kinase inh: inactive

How did Cc1ccn2c(/C=N/OCc3cccc(F)c3)c(-c3ccc(Cl)cc3)nc2c1 do in these assays?
p97 ATPase inh: inactive; DTT redox prof: inactive; MDM2 E3 inh: inactive; KCC2 mod: inactive; PKD1 kinase inh: inactive

How did N#C/C(=N\Nc1ccc(Cl)c(Cl)c1)C(=O)C1CC1 do in these assays?
p97 ATPase inh: inactive; MDM2 E3 inh: inactive; KCC2 mod: -6.01; KCC2 secondary: inactive; KCC2 bumet counter: inactive; KCC2 sec2: 0.0234; HEK293 Tl flux: 0.00404; KCC2 ouabain: 0.0122; HEK counter2: 0.00735

Results for Cc1[nH]c2ccccc2c1SCC(=O)N1CCN(c2ccccc2)CC1 ?
p97 ATPase inh: inactive; DTT redox prof: inactive; MDM2 E3 inh: inactive; KCC2 mod: -3.9; PKD1 kinase inh: inactive; KCC2 secondary: inactive; KCC2 bumet counter: inactive; KCC2 sec2: 0.022; HEK293 Tl flux: inactive; KCC2 ouabain: 0.015; HEK counter2: inactive

Bioassay records deposited in PubChem BioAssay by several laboratories.
